We go through twelve compounds from PMC8451076 (International Journal of Nanomedicine, 2021).

Data set [1] is described as follows: Solubility of BBR in supersaturated aqueous solutions. The class given is physicochemical. As to conditions: water, thermodynamic from solid. In outline: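 Supersaturated aqueous preparations, each at 10 mg/mL BBR, were sonicated 1 h and centrifuged at 16,000 rpm for 10 min. BBR in the supernatant was quantified by LC-MS. n = 6.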
The format of data set [2] is physicochemical. In a few lines:
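Test material containing 10 mg BBR was enclosed in a blank capsule and run in a rotating-basket tester at 50 rpm and 37 ± 0.5°C. Medium was 900 mL HCl buffer (2.0 g NaCl, pH 1.2; sampled 5–90 min) or 0.2 M sodium phosphate (pH 6.8; sampled 2.5 min–6 h). Samples were 0.22-μm filtered and centrifuged, then BBR was quantified by LC-MS. n = 6.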

The nature of data set [3]: Transportation of BBR across MDCK-MDR1 cell monolayer. The class given is in vitro ADME, canine. As to conditions: dog. In a few lines:
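MDCK-MDR1 cells were grown in DMEM/10% FBS/15 mM HEPES and seeded on polycarbonate Transwells (2×10^5 cells/mL) until TEER exceeded 500 Ω·cm2. Cells were equilibrated 20 min in HBSS (pH 7.2). BBR (final 10 μg/mL) was added apical or basolateral, and both sides were sampled after 2 or 4 h for LC-MS/MS. Papp = ΔQ/(Δt·A·C0), with A 0.33 cm2.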

The nature of data set [4]: Metabolism stability of BBR in intestinal S9. The class given is in vitro ADME. As to conditions: mouse, intestinal S9, pH 7.4. In outline: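 Mouse intestinal S9 (2 mg/mL) plus test material (BBR final 10 μg/mL) in 50 mM Tris-HCl pH 7.4 was preincubated 5 min at 37°C, then started with NADPH (1 mg/mL). After 0.5 or 1 h, reactions were stopped with equal-volume chilled methanol containing carbamazepine internal standard and centrifuged. Residual BBR and demethylberberine were measured by LC-MS/MS.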

For data set [5] the following is noted: cited from earlier work; for oral bioavailability: purified constituents of TCMs.
A further data set concerns Caco-2 cells. Kind of data set: Uptake of BBR in Caco-2 cells with endocytosis inhibitors. The class given is cell-based, human. As to conditions: Nnps containing 10 μg/mL BBR, 4 h, indomethacin 100 μg/mL, chlorpromazine 10 μg/mL, cytochalasin D 5 μM.

Structures are written as SMILES. Counter-ions that a name gives are not always drawn. Like-named read-outs stand apart in the source and are kept apart here.

As usually defined, the solubility is the concentration that dissolves in the medium under given conditions. Higher therefore signals much dissolved substance. One may read the Papp as a coefficient for how fast a substance crosses the barrier. One may read the half-life as how long it takes for the measured level to halve. A higher half-life goes with slow decline.

As for `COc1ccc2cc3[n+](cc2c1OC)CCc1cc2c(cc1-3)OCO2` [BBR, berberine hydrochloride], the solubility at 1 h in data set [1] is ~3700 µg/mL. In addition, the “dissolution rate of BBR” value in data set [2] (artificial gastric juice (pH 1.2), 15 min) amounted to 7.5%; in data set [2] (artificial gastric juice (pH 1.2), end point), 35.3%; in data set [2] (artificial intestinal juice (pH 6.8), 15 min), 1.8%; in data set [2] (artificial intestinal juice (pH 6.8), end point 6 h), 60.9%. Also, in data set [3], the apparent permeability (Papp) at 10 μg/mL was < 1 ×10⁻⁶ cm/s. The compound also registered a half-life at 10 μg/mL in data set [4] of 2.48 h. The “bioavailability of oral BBR” value in data set [5] (oral) is listed as 0.36%. For the same compound, the “fraction of BBR excreted directly with feces after oral administration” value in data set [5] (oral) is recorded as “approximately 56%”. For the same compound, in data set [5] (oral), the “intestinal elimination of the oral dose” value is listed as 43.5%. Further, the oral bioavailability result in data set [5] is recorded as “less than 5%”.
Consider `CN(C)CCCN1c2ccccc2Sc2ccc(Cl)cc21` [Chlorpromazine, chlorpromazine], for which the “effect of endocytosis inhibitor on uptake of BBR carried by the Nnps” value (“effect of endocytosis inhibitor” below) in the data set with Caco-2 cells is given as “promoted the uptake”.
`COc1ccc2c(c1)c(CC(=O)O)c(C)n2C(=O)c1ccc(Cl)cc1` [Indomethacin, indomethacin]: the “effect of endocytosis inhibitor” value with Caco-2 cells is reported as “significantly reduced”.
For `CC(C)=CCC[C@](C)(O[C@@H]1O[C@H](CO[C@@H]2OC[C@H](O)[C@H](O)[C@H]2O)[C@@H](O)[C@H](O)[C@H]1O)[C@H]1CC[C@]2(C)[C@@H]1[C@H](O)C[C@@H]1[C@@]3(C)CC[C@H](O[C@@H]4O[C@H](CO)[C@@H](O)[C@H](O)[C@H]4O[C@@H]4O[C@H](CO)[C@@H](O)[C@H](O)[C@H]4O)C(C)(C)[C@@H]3CC[C@]12C` [Rb2, ginsenoside Rb2], the oral bioavailability entry in data set [5] is “less than 5%”.
As to `CC(C)=CCC[C@](C)(O[C@@H]1O[C@H](CO[C@@H]2OC[C@@H](O)[C@H](O)[C@H]2O)[C@@H](O)[C@H](O)[C@H]1O)[C@H]1CC[C@]2(C)[C@@H]1[C@H](O)C[C@@H]1[C@@]3(C)CC[C@H](O[C@@H]4O[C@H](CO)[C@@H](O)[C@H](O)[C@H]4O[C@@H]4O[C@H](CO)[C@@H](O)[C@H](O)[C@H]4O)C(C)(C)[C@@H]3CC[C@]12C` [Rb3, ginsenoside Rb3], the oral bioavailability result in data set [5] is “less than 5%”.
On to `CC(C)(O)[C@@H]1CC[C@](C)([C@H]2[C@@H](O)C[C@@]3(C)[C@@H]4C[C@H](O[C@@H]5O[C@H](CO)[C@@H](O)[C@H](O)[C@H]5O)[C@H]5C(C)(C)[C@@H](O[C@@H]6OC[C@@H](O)[C@H](O)[C@H]6O)CC[C@@]56C[C@@]46CC[C@]23C)O1` [astragaloside IV], for which, in data set [5], the oral bioavailability entry is given as “less than 5%”.
For `O=C(O)[C@H]1O[C@@H](Oc2cc3oc(-c4ccccc4)cc(=O)c3c(O)c2O)[C@H](O)[C@@H](O)[C@@H]1O` [baicalin], the oral bioavailability entry in data set [5] was “less than 5%”.
Consider `COc1cc(/C=C/C(=O)CC(=O)/C=C/c2ccc(O)c(OC)c2)ccc1O` [curcumin], for which the oral bioavailability entry in data set [5] is “less than 5%”.
On to `C=C1[C@@H](C)[C@H]2[C@H](Cc3ccccc3)NC(=O)[C@]23[C@H](OC(C)=O)/C=C/[C@@](C)(O)C(=O)[C@@H](C)C/C=C/[C@H]3[C@@H]1O` [cytochalasin D], for which, in the data set on Caco-2 cells, the “effect of endocytosis inhibitor” value was “promoted the uptake”.
As for `CC(C)=CCC[C@](C)(O[C@@H]1O[C@H](CO[C@@H]2O[C@H](CO)[C@@H](O)[C@H](O)[C@H]2O)[C@@H](O)[C@H](O)[C@H]1O)[C@H]1CC[C@]2(C)[C@@H]1[C@H](O)C[C@@H]1[C@@]3(C)CC[C@H](O[C@@H]4O[C@H](CO)[C@@H](O)[C@H](O)[C@H]4O[C@@H]4O[C@H](CO)[C@@H](O)[C@H](O)[C@H]4O)C(C)(C)[C@@H]3CC[C@]12C` [ginsenoside Rb1], in data set [5], the oral bioavailability entry is “less than 5%”.
Consider `CC1(C)[C@@H](O[C@H]2O[C@H](C(=O)O)[C@@H](O)[C@H](O)[C@H]2O[C@@H]2O[C@H](C(=O)O)[C@@H](O)[C@H](O)[C@H]2O)CC[C@]2(C)[C@H]3C(=O)C=C4[C@@H]5C[C@@](C)(C(=O)O)CC[C@]5(C)CC[C@@]4(C)[C@]3(C)CC[C@@H]12` [glycyrrhizin], for which, in data set [5], the oral bioavailability entry is “less than 5%”.
`Cc1coc2c1C(=O)C(=O)c1c-2ccc2c1CCCC2(C)C` [tanshinone IIA]: in data set [5], the oral bioavailability result was “less than 5%”.
